# MC4R antag cAMP: human MC4R antagonism in cAMP assay. hit rate 0.48% among 360,000. AID 540295. inhibition, % at 6.5 µM. P32245. MC4R-expressing cells, MTII-stimulated cAMP, LANCE TR-FRET;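 active means inhibition above its plate's cutoff, the mean of tested wells on that plate plus 3 SD, cut at about 29% in these data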
# Target sequence (P32245 whole entry, looked up): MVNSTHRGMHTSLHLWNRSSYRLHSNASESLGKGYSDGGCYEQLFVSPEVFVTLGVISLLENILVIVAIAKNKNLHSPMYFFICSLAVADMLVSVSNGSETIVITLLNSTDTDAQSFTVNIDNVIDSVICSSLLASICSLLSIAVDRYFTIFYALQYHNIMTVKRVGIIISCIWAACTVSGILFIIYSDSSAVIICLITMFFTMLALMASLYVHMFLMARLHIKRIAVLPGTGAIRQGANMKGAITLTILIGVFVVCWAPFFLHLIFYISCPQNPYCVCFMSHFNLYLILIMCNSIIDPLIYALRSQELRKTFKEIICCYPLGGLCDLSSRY
#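 Material – human MC4R-expressing U2OS cells · Repeats – no replicates · Detection – TR-FRET with Eu-cAMP and labeled anti-cAMP, 671 nm · Times – compound 30 min, challenge 1 h, detection 1 h · Compound – single nominal compound dose of 6.5 µM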
# ANO1 activ: activates or potentiates the mouse TMEM16A chloride channel | B-score at 10 µM | HEK293 TMEM16A/YFP-H148Q/I152L, iodide quench fluorescence; active compounds read low | hit rate 0.3% among 340,000 | AID 623877;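 active means fluorescence-ratio B-score plate-corrected deviation score at least 3 library SD below zero, with starting fluorescence score within 5 deviations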;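 further: channel opened by trigger with iodide after compound preincubation; score built on the fluorescence ratio of max minus min over baseline; more negative score means more quench and so TMEM16A activation or potentiation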
# CSC inhib: blocks cancer stem cells | hit rate 1.1% among 300,000 | AID 2717 | inhibition, % at 7.5 µM | cancer stem cell-like cells viability, luminescence; in the data active means inhibition above about 75%; tested in HMLE shEcad cells
# Beta cell apopt: beta cell apoptosis inhibition | INS-1E cytokine-induced death, ATP luminescence, 48 h; percent of positive-control rescue, neutral wells zero | hit rate 0.8% among 300,000 | protection from apoptosis, % (concentration not given with the values);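 active means Every replicate reaches about 75%, or at least half do and their mean reaches it too, limit read from the data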;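 further: higher means more ATP so stronger rescue from cytokine killing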
# MC4R ag barr: activates human MC4R beta-arrestin recruitment; activation, % at 8.9 µM; hit rate 0.98% among 360,000; U2OS MC4R beta-arrestin complementation, luminescence; percent of melanotan II response, DMSO zero;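 active means activation above a per-plate cutoff, the mean activation of sample wells on that plate plus 3 SD, cut at about 8% in these data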
# TMEM16A inh: mouse TMEM16A channel inhibition, primary screen. Q8BHY3. HEK293 TMEM16A/YFP iodide influx fluorescence, ionomycin. normalized B-score (activity score, 25-100; higher = stronger inhibition) at 10 µM. hit rate 1.2% among 310,000;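 active means ratio plate-corrected score three or more library SD toward inhibition, starting fluorescence score within five deviations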;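 further: score derived from kinetic fluorescence span divided by baseline fluorescence per well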
# Numbers stand for hits; n = inactive; u = inconclusive; x = not tested or not shown; + = active, no number. The list is not random: actives were taken first. Their share in the collection is about 3.8%.
SMILES,MC4R antag cAMP,ANO1 activ,CSC inhib,Beta cell apopt,MC4R ag barr,TMEM16A inh
Nc1ccc(C(=O)N/N=C\c2cc(N=Nc3cccc4ccccc34)ccc2O)cc1,n,n,98.1,n,n,n
CC[C@]1(C(=O)OC)[C@H]2C(=O)N(C)C(=O)[C@H]2[C@H]2CN=C(SCc3ccc(OC)cc3)N21,n,x,x,x,n,x
Cc1c(C(=O)Nc2nccs2)oc2ccc(Br)cc12,n,n,n,n,n,x
Cc1oc2c(CN3CCCCC3C)c(O)ccc2c(=O)c1-c1ccc(Br)cc1 (stereo unspecified),n,n,n,n,n,n
CCn1c(CNC(=O)c2ccc(F)cc2)cc2ccccc21,n,n,n,n,n,n
CC1(C(=O)NS(=O)(=O)c2cccs2)CCN1C(=O)c1ccccc1CCc1ccccc1 (stereo unspecified),n,x,x,x,n,x
CCc1ccc(-c2cc(C(=O)N3N=C(C(F)F)CC3(O)C(F)F)c3ccccc3n2)cc1 (stereo unspecified),n,n,88.7,n,n,n
O=C(NC(=S)Nc1ccccc1N1CCCCC1)c1ccccc1,n,n,n,n,9.1,n
Cc1cnc(NC(=O)CCCNC(=O)c2ccc(Cl)cc2)s1,n,n,n,n,n,x
CCCCC(=O)NC(c1ccc(N(CC)CC)cc1)c1ccc2cccnc2c1O (stereo unspecified),n,n,+,89,n,n
CN(C)c1ccc(/C=C(\Cl)c2nc3ccccc3s2)cc1,n,n,91.7,n,n,n
Cc1ccc(NC(=O)COC(=O)c2ccccc2Cl)cc1S(=O)(=O)N(C)C,n,n,n,n,n,n
C=CCn1c(O)c(C2=c3ccccc3=NC2=O)sc1=Nc1ccc(O)cc1,n,n,94.9,n,n,n
CCOc1ccc(OCC(=O)Nc2ccccc2C(F)(F)F)cc1,n,n,n,n,n,n
Cc1[nH]c2ccccc2c1/C=N/NC(=O)C1CC1(c1ccccc1)c1ccccc1 (stereo unspecified),n,n,116,n,n,n
COCCN(C(=O)c1csnn1)C(C(=O)NC1CCCCC1)c1ccccc1F (stereo unspecified),n,n,n,n,n,n
COc1ccc(CNc2ncnc3sccc23)cc1,n,n,n,75,n,n
COc1ccc(-c2ccc(C(=O)Nc3cccc(NS(C)(=O)=O)c3)c3occc23)c(C)c1,n,x,x,x,n,x
CCN1CCN(C(=O)C(Cc2ccccc2)NC(=O)c2ccc(Cl)c(S(=O)(=O)N(C)C)c2)CC1 (stereo unspecified),n,-45.8,n,n,n,x
Cc1oc2c(c1C(=O)N1CCC(C)CC1)C(=O)c1ccccc1C2=O,x,x,u,109.8,x,n
Cn1c(/C=C/c2ccc([N+](=O)[O-])o2)nc2ccccc2c1=O,n,n,110,106,n,n
Cc1ccc(OCC(=O)NC(=S)Nc2ccccn2)c(Br)c1,n,n,n,n,8.6,n
CCOC(=O)CN(C(=O)CNC(=O)c1ccco1)C(C(=O)NC1CCCCC1)c1cccnc1 (stereo unspecified),n,n,n,n,n,n
O=C(COC(=O)c1ccc(OC(F)F)cc1)NCC1CCCO1 (stereo unspecified),n,x,x,x,n,x
COCCN(C(=S)Nc1cccc(OC)c1)C(C)c1cccs1 (stereo unspecified),n,n,n,n,n,n
SMILES,MC4R antag cAMP,ANO1 activ,CSC inhib,Beta cell apopt,MC4R ag barr,TMEM16A inh
Cc1cc(SCC(=O)c2ccc(O)c(O)c2)n2nc(C)c(-c3ccccc3)c2n1,n,n,119,n,n,n
O=C(Nc1ccc2c(c1)OCO2)c1ccc(COc2ccc3c(c2)CCC3)o1,n,n,86.1,n,n,n
Cc1ccc(C(=O)NNC2=Nc3cccc4cccc2c34)cc1,n,n,n,n,n,n
Cc1cnc(NC(=O)CN2CCN(c3ccccn3)CC2)s1,n,n,n,79,n,n
CC(C)(C)[C@@H]1CCC(=O)N(CC[C@H](Sc2ccccc2)c2ccccc2)CC1,n,n,104,n,n,n
CS(=O)(=O)N1CCN(c2ccccc2NC(=O)Cc2ccc(Cl)cc2)CC1,n,-25,n,n,n,n
O=C(Nc1ccc2c(c1)OCCO2)C(=O)c1c[nH]c2ccccc12,n,n,106.7,n,n,n
CCC(C)C(=O)Nc1ccc(S(=O)(=O)N2CCCC2)cc1 (stereo unspecified),n,n,n,n,n,n
CCN(CC)C(=O)[C@H]1C[C@H](CC(=O)NC(C)(C)C)C(=O)N2CCc3c([nH]c4cc(CCC(=O)N(C)C)ccc34)[C@]12C,n,x,x,x,n,x
O=C(N/N=C/c1sc(N2CCOCC2)nc1-c1ccccc1)c1ccccc1O,n,n,n,n,n,100
N#Cc1cccc(NC(=O)COc2ccc(-n3ccnc3)cc2)c1,n,n,n,n,n,25
CC(=O)OC1CCC2(C)C(CCC3C2CC(=O)C2(C)C3CC(C3CCCC3=O)C2C(C)=O)C1 (stereo unspecified),n,n,x,x,n,x
CCCCCCCCCC(=O)N1CCN(c2cc3c(cc2F)c(=O)c(C(=O)O)cn3CC)CC1,n,-8.6,n,n,n,n
CCCCCC(=O)N1C[C@@H](O)[C@H](n2cc(C3CC3)nn2)C[C@@H]1c1ccc(C)cc1,n,x,x,x,n,x
O=C(CCOc1ccccc1)N1CCN(c2ccc(O)cc2)CC1,n,n,82.0,n,n,n
COc1ccc(N(CC(O)Cn2c3ccccc3c3ccccc32)S(=O)(=O)c2ccccc2)cc1 (stereo unspecified),n,-4.8,n,n,n,n
COc1ccccc1C1=NOC(COc2ccc3c(C)cc(=O)oc3c2)C1 (stereo unspecified),n,n,79,n,n,n
COc1ccc(NC(=O)NNC(=O)C(C)Oc2ccc3ccccc3c2)cc1 (stereo unspecified),n,n,n,n,n,n
Cc1onc(-c2ccccc2)c1C(=O)NC1CC1,n,n,x,x,n,x
COc1cc(CN(C)C(=O)C(=O)c2c[nH]c3ccccc23)ccc1O,n,n,x,x,n,x
CCc1c(C2(O)CCCCC2)[nH]c2c(C(=O)OC)cc(Cl)cc12,n,n,104.9,n,n,n
O=C(CCN1C(=O)/C(=C\C=C\c2ccccc2)SC1=S)Nc1ccccc1C(=O)O,n,n,n,n,n,25
O=C(Nc1nnc(C2=COCCO2)o1)c1ccc([N+](=O)[O-])cc1,n,n,n,n,n,n
COc1cc(OC)cc(C(=O)NCC(=O)OCc2ccc(Cl)c(Cl)c2)c1,n,n,x,x,n,x
Cc1ccc(C)c(NC(=O)C2CCCN2S(=O)(=O)c2ccc3c(c2)n(C)c(=O)c(=O)n3C)c1 (stereo unspecified),n,n,n,n,n,n
CC(OC(=O)Cn1cnc2c1c(=O)n(C)c(=O)n2C)C(=O)N(C)c1ccccc1 (stereo unspecified),n,n,n,n,n,n
CN(C)CCCC(=O)c1ccc2c(c1)OCO2,n,n,n,n,n,n
O=C(c1cc(COc2ccc3ncccc3c2)on1)N1CCC(O)CC1,n,n,n,x,n,n

# Source: PubChem BioAssay
